A short description of data set [1]: Pharmacokinetics and bioavailability of ProFine ingredients. In kind it is in vivo, Sprague-Dawley rats. Particulars: ProFine 100 mg/kg oral gavage, rat plasma.
The test system of the next data set is rats. To be noted: cited from earlier work.
The test system of another data set is C4-2 cells. Briefly: MTS cell proliferation assay of in vitro cytotoxicity. In kind it is cell-based. To be noted: Homo sapiens, C4-2, 72 h, read-out: half minimal inhibitory concentration (IC50). In outline:
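AR-positive human prostate cancer C4-2 cells exposed for 72 hours to individual flavonoids or to a defined three-flavonoid mixture (molar ratio 1:1:2) across graded concentrations. Viability read by MTS cell proliferation assay; IC50 taken from the dose-effect curves. Data represent three or more independent experiments.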

The test system of a further data set is humans. To be noted: up to 1000 mg daily for several months; cited from earlier work.

The structures appear in SMILES notation.

`O=c1cc(-c2ccc(O)c(O)c2)oc2cc(O)cc(O)c12` [luteolin]: in data set [1], the maximum plasma concentration is 0.44 µM. In the data set with rats, the “acute oral toxicity (LD50)” value was more than 5000 mg/kg. Also, in the data set with C4-2 cells, the IC50 stood at 114 µM.
On to `O=c1c(O)c(-c2ccc(O)c(O)c2)oc2cc(O)cc(O)c12` [quercetin], for which the “adverse effects of human daily intakes” value in the data set on humans is “no adverse effects”.

(Values after paper PMC6034581 (Neoplasia (New York, N.Y.), 2018).)
